Source: ChEMBL document CHEMBL1165965, “Synthesis and structure-activity relationships of 1,2,3,4-tetrahydropyrido[2,3-b]pyrazines as potent and selective inhibitors of the anaplastic lymphoma kinase” (Bioorg Med Chem, 2010)

How the values were obtained:
[1] = tested on: Tyrosine-protein kinase ABL1 (Homo sapiens), P00519 [E255K]; experiment: Inhibition of ABL1 E255K mutant at 1 uM
Method in brief: (§1)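 Ambit KINOMEscan screen at a single concentration across a 250–400 kinase panel, recorded as percent inhibition. Selectivity was expressed as S(90), the fraction of kinases inhibited >90%.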

[2] = biological target: Tyrosine-protein kinase CSK (Homo sapiens) (UniProt P41240); experiment: Inhibition of CSK at 1 uM
Chain of Tyrosine-protein kinase CSK (Homo sapiens) (P41240 2-450 limits assumed): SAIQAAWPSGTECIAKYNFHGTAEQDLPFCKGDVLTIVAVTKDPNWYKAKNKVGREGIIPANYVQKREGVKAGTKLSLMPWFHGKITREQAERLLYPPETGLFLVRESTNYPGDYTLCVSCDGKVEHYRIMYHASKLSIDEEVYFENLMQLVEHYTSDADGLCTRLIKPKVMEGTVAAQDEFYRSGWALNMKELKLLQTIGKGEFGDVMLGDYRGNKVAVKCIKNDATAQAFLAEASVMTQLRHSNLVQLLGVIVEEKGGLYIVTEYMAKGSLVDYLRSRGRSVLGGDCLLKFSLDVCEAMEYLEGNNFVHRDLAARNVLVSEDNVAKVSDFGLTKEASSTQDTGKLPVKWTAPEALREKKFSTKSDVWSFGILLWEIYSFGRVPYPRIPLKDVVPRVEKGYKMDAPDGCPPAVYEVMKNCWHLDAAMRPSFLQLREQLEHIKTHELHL
Method in brief: (§2)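 Single-concentration screen using Ambit Bioscience KINOMEscan technology across a panel of 250–400 kinases. Per-kinase inhibition from this screen was summarized as S(90), the fraction of kinases inhibited by more than 90%.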

[3] = tested on: Mast/stem cell growth factor receptor Kit (Homo sapiens), P10721 [L576P]; experiment: Inhibition of KIT L576P mutant at 1 uM
Chain of Mast/stem cell growth factor receptor Kit (Homo sapiens), P10721 [L576P] (P10721 whole entry L576P): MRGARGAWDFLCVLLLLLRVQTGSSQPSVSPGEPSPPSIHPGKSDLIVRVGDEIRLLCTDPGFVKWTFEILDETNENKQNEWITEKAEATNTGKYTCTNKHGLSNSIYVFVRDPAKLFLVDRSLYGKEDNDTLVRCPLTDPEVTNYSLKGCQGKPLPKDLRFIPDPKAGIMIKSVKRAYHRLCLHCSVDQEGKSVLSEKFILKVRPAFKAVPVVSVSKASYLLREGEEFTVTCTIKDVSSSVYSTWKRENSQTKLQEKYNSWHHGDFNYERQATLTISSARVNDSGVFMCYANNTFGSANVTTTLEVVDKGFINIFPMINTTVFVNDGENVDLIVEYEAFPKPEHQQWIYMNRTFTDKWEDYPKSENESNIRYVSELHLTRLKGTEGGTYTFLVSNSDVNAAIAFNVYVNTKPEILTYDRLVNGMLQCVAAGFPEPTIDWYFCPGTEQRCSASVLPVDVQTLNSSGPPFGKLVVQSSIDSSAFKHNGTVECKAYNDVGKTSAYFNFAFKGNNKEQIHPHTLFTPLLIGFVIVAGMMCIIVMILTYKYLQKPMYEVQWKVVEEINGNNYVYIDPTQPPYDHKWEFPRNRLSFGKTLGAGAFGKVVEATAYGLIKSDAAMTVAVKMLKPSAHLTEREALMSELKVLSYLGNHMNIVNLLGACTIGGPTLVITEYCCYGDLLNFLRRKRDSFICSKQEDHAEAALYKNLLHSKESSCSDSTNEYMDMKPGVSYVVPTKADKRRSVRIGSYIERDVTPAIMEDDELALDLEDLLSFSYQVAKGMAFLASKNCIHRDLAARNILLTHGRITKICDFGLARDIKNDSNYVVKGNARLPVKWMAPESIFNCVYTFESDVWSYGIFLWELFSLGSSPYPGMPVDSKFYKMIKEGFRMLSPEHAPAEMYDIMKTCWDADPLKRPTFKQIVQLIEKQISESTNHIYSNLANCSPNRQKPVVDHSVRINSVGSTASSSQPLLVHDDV

[4] = biological target: Vascular endothelial growth factor receptor 1 (Homo sapiens) (UniProt P17948); experiment: Inhibition of FLT1 at 1 uM
Method in brief: (§3)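 Single-concentration screen on the Ambit KINOMEscan platform, run against a panel of 250–400 kinases. Per-kinase inhibition was also summarized as S(90), the fraction of kinases inhibited by more than 90%.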

[5] = biological target: Tyrosine-protein kinase ABL2 (Homo sapiens) (UniProt P42684); experiment: Inhibition of ABL2 at 1 uM; method in brief: as §1
[6] = biological target: T1, Ephrin type-B receptor 4 (Homo sapiens) (UniProt P54760); experiment: Inhibition of EPHB4 at 1 uM; method in brief: as §2
T1 sequence (whole entry): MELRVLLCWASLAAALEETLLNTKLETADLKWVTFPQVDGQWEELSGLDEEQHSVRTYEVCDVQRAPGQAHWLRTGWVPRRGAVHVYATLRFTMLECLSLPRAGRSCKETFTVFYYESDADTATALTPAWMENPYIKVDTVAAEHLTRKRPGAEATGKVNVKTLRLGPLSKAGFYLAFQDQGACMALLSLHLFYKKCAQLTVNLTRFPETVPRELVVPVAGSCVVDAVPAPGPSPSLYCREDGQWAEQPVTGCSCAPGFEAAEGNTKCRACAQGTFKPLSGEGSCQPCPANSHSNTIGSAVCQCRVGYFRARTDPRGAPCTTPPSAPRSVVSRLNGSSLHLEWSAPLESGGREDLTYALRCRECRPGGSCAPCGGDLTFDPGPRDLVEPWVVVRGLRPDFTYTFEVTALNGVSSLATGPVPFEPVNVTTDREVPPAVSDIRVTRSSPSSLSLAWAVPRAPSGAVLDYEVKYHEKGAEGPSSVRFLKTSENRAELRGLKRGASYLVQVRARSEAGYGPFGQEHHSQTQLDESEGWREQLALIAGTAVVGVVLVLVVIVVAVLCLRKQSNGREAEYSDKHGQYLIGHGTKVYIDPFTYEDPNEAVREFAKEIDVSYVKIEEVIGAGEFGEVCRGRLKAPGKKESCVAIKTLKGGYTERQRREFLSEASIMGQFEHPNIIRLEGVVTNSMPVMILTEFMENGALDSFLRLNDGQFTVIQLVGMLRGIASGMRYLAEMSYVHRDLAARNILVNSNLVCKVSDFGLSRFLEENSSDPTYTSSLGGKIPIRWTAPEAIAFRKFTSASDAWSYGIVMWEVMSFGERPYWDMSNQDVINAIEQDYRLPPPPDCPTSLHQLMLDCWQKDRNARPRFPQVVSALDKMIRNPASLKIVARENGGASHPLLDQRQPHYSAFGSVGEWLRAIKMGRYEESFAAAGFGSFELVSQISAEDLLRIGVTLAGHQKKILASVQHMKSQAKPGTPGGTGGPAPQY

[7] = biological target: Ephrin type-A receptor 2 (Homo sapiens) (UniProt P29317); experiment: Inhibition of EPHA2 at 1 uM; method in brief: as §2
Chain of Ephrin type-A receptor 2 (Homo sapiens) (P29317 whole entry): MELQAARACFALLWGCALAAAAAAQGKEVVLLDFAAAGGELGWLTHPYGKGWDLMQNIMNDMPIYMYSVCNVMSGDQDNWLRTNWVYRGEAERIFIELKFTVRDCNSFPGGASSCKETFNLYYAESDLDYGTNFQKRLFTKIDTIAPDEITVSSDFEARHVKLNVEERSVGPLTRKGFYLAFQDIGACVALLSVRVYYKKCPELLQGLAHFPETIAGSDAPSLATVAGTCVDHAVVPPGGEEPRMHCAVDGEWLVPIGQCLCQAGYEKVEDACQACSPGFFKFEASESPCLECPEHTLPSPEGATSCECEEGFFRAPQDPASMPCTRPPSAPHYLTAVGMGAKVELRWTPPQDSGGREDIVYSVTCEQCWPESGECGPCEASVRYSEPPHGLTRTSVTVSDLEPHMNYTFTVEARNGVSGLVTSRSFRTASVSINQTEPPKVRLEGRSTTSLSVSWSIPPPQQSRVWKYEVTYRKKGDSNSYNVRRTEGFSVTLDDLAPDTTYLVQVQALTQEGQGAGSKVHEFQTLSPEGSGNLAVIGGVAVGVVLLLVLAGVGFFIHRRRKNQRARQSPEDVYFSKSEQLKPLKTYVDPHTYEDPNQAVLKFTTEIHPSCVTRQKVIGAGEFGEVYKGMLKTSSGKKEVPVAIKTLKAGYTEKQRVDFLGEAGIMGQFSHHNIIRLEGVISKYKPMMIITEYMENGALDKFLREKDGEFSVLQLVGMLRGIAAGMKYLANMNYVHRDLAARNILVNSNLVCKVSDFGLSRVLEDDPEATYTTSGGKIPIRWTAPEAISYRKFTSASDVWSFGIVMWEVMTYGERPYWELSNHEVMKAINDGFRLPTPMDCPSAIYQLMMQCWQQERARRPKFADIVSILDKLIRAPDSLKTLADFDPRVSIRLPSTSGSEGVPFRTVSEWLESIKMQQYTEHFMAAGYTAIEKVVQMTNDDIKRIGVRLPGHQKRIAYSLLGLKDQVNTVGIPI

[8] = tested on: T2, Receptor-type tyrosine-protein kinase FLT3 (Homo sapiens), P36888 [D835H]; experiment: Inhibition of FLT3 D835H mutant at 1 uM; method in brief: as §3
T2 sequence (whole entry): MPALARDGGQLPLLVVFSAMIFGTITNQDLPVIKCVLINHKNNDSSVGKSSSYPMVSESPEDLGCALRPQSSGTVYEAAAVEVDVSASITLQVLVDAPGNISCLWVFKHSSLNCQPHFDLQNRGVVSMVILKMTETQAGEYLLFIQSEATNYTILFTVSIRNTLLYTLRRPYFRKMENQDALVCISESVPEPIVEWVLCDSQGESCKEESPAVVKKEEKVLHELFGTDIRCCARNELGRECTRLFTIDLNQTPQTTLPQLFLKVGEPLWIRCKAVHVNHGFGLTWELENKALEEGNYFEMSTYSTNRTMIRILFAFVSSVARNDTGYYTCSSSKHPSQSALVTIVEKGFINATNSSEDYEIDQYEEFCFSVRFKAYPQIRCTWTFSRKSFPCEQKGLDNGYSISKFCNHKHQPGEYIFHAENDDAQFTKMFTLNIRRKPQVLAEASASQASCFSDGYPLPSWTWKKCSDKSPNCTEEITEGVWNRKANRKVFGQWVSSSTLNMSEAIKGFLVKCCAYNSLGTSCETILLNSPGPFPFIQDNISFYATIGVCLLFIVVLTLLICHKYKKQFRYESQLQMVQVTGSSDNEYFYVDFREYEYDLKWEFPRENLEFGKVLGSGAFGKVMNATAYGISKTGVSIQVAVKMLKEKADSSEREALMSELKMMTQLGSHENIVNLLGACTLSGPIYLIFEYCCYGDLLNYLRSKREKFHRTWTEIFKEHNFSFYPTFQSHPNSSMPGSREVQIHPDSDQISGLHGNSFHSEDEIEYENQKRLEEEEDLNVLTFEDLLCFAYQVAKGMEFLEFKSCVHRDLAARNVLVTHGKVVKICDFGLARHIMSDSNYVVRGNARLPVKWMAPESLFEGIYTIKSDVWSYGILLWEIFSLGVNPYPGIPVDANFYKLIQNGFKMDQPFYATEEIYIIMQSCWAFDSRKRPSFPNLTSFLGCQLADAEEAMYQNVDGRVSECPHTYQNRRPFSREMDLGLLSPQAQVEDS

[9] = biological target: Activated CDC42 kinase 1 (Homo sapiens) (UniProt Q07912); experiment: Inhibition of TNK2 at 1 uM; method in brief: as §3
[10] = biological target: TRAF2 and NCK-interacting protein kinase (Homo sapiens) (UniProt Q9UKE5); experiment: Inhibition of TNIK at 1 uM; method in brief: as §3
[11] = biological target: Serine/threonine-protein kinase MRCK alpha (Homo sapiens) (UniProt Q5VT25); experiment: Inhibition of MRCKA at 1 uM
Method in brief: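 Kinase-panel screen using KINOMEscan technology, with 250–400 kinases per panel. Each compound was tested at a single concentration, and inhibition of each kinase was recorded. Selectivity was summarised as S(90), the fraction of kinases inhibited by more than 90%.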

[12] = biological target: Wee1-like protein kinase (Homo sapiens) (UniProt P30291); experiment: Inhibition of WEE1 at 1 uM
Chain of Wee1-like protein kinase (Homo sapiens) (P30291 whole entry, looked up): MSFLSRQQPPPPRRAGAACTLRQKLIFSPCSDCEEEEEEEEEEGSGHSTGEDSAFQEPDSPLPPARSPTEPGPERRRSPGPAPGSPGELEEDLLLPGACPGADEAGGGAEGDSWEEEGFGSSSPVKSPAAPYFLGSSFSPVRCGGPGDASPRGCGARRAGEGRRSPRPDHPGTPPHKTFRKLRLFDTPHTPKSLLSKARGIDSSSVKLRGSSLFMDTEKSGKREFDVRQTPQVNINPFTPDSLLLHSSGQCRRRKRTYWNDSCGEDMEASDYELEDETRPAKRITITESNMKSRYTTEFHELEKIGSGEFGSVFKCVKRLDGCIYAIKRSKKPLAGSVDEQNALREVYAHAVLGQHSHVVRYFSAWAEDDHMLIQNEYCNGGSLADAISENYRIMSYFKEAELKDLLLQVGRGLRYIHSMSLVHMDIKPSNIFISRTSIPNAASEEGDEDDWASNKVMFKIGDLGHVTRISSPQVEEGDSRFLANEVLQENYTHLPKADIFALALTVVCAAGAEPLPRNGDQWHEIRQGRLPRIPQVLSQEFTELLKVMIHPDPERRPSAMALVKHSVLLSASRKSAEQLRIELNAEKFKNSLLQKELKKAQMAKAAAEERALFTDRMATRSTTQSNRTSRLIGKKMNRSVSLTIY

[13] = biological target: Calcium/calmodulin-dependent protein kinase type II subunit beta (Homo sapiens) (UniProt Q13554); experiment: Inhibition of CAMK2B at 1 uM; method in brief: as §1
Chain of Calcium/calmodulin-dependent protein kinase type II subunit beta (Homo sapiens) (Q13554 whole entry): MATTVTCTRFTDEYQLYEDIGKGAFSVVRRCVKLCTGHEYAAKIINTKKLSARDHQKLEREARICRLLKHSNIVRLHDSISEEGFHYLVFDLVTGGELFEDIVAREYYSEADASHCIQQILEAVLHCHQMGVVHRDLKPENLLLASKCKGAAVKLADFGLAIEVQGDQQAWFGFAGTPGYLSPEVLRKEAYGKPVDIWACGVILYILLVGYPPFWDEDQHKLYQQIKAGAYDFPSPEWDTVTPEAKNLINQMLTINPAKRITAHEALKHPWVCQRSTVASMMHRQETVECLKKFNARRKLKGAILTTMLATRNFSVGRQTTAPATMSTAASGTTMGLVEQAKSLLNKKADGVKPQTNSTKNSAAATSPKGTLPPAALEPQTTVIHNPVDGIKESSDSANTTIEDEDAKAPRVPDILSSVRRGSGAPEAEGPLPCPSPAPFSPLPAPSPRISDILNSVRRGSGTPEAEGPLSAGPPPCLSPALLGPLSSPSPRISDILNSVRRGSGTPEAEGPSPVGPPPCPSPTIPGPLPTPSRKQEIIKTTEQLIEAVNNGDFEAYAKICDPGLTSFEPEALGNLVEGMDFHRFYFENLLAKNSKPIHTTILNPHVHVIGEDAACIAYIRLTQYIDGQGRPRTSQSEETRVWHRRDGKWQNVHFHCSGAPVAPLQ

[14] = biological target: Ephrin type-A receptor 5 (Homo sapiens) (UniProt P54756); experiment: Inhibition of EPHA5 at 1 uM; method in brief: as §2
Chain of Ephrin type-A receptor 5 (Homo sapiens) (P54756 whole entry): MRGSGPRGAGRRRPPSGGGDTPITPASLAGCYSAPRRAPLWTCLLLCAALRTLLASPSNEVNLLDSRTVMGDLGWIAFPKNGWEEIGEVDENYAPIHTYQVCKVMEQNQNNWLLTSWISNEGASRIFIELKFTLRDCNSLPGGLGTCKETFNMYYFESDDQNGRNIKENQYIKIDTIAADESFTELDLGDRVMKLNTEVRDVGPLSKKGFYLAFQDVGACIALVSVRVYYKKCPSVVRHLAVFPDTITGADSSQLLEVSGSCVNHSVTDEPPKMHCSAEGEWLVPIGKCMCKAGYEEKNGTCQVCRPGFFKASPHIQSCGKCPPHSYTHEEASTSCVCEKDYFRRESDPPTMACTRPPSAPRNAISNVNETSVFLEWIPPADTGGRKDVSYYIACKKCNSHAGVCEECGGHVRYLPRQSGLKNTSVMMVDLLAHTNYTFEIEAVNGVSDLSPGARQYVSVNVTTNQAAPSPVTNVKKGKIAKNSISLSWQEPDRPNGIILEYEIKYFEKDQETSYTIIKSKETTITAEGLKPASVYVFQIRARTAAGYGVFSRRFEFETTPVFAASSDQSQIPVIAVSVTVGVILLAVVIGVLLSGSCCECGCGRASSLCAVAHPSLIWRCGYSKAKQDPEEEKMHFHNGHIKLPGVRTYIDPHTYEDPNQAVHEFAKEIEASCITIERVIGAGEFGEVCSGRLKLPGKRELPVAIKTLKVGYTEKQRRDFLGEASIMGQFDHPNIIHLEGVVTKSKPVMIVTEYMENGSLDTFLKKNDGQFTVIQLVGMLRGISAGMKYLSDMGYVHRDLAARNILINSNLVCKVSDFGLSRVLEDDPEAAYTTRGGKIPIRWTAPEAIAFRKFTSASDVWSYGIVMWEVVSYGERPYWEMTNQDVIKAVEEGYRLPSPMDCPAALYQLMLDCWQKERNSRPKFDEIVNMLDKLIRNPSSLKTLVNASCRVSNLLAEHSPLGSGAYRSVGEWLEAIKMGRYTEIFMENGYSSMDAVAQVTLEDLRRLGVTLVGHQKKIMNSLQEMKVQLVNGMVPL

SMILES | inhibition [1] | inhibition [2] | inhibition [3] | inhibition [4] | inhibition [5] | inhibition [6] | inhibition [7] | inhibition [8] | inhibition [9] | inhibition [10] | inhibition [11] | inhibition [12] | inhibition [13] | inhibition [14]
CN1CCN(c2ccc(-c3cnc4c(c3)N(Cc3cc(F)ccc3F)CCN4)cn2)CC1 | < 50% | < 50% | 75% | < 50% | < 50% | < 50% | < 50% | 72.5% | 79% | < 50% | < 50% | < 50% | < 50% | < 50%
CC(=O)N1CCN(c2cc(-c3cnc4c(c3)N(Cc3cc(Cl)ccc3C(F)(F)F)CCN4)ccn2)CC1 | < 50% | < 50% | 90% | < 50% | < 50% | < 50% | < 50% | 81% | 99% | < 50% | < 50% | < 50% | < 50% | < 50%
CN1CCN(c2ccc(-c3cnc4c(c3)N(Cc3c(F)ccc(F)c3Cl)CCN4)cn2)CC1 | 70% | < 50% | 73% | < 50% | 83% | < 50% | < 50% | 73% | 85% | 82% | < 50% | < 50% | < 50% | < 50%
FC(F)(F)c1ccc(Cl)cc1CN1CCNc2ncc(-c3ccnc(N4CCNCC4)c3)cc21 | < 50% | < 50% | 99% | < 50% | < 50% | < 50% | < 50% | 93% | 99% | < 50% | < 50% | < 50% | < 50% | < 50%
CN1CCN(c2ccc(-c3cnc4c(c3)N(Cc3cc(Cl)ccc3Cl)CCN4)cn2)CC1 | < 50% | < 50% | 98% | < 50% | < 50% | < 50% | < 50% | 80% | 88% | < 50% | < 50% | < 50% | < 50% | < 50%
O=C(c1ccc(-c2cnc3c(c2)N(Cc2cc(Cl)ccc2C(F)(F)F)CCN3)cc1)N1CCC(N2CCCC2)CC1 | < 50% | < 50% |  | < 50% | 75.9% | < 50% | < 50% | 90.1% | 99.8% | < 50% | < 50% |  | < 50% | < 50%
O=C(O)c1ccc(-c2cnc3c(c2)N(Cc2cc(Cl)ccc2C(F)(F)F)CCN3)cc1 | < 50% | < 50% |  | < 50% | < 50% | < 50% | < 50% | < 50% | 97.4% | < 50% | < 50% |  | < 50% | < 50%
CN1CCN(c2ccc(-c3cnc4c(c3)N(Cc3cc(Cl)ccc3C(F)(F)F)CCN4)cn2)CC1 | < 50% | < 50% | 80% | < 50% | < 50% | < 50% | < 50% | 82% | 98% | < 50% | < 50% | < 50% | < 50% | < 50%
O=C(c1ccc(-c2cnc3c(c2)N(Cc2cc(Cl)ccc2C(F)(F)F)CCN3)cc1)N1CCCCC1 | < 50% | < 50% |  | < 50% | < 50% | < 50% | < 50% | < 50% | 93.2% | < 50% | < 50% |  | < 50% | < 50%
COC1CCN(C(=O)c2ccc(-c3cnc4c(c3)N(Cc3cc(Cl)ccc3C(F)(F)F)CCN4)cc2)CC1 | < 50% | < 50% |  | < 50% | < 50% | < 50% | < 50% | 77.2% | 97.2% | < 50% | < 50% |  | < 50% | < 50%
